Measurements published in ChEMBL document CHEMBL5357032, “In Vitro Antimalarial Activity of Trichothecenes against Liver and Blood Stages of Plasmodium Species” (J Nat Prod, 2024).

Experiments:
[1] = tested on: Plasmodium falciparum; test: Antimalarial activity against asexual blood stage Plasmodium falciparum W2 incubated for 72 hrs by Hoechst 33342 staining based assay; format: functional, organism-based
Method in brief: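 P. falciparum W2 ring stages plated at 2% parasitemia and 0.75% hematocrit. Cells allowed to settle, then dosed by pin transfer from a 12-point 1:3 dilution series made from 1000× DMSO stocks. Artemisinin was the positive control and 0.1% v/v DMSO the negative. After 72 h: fixed, Hoechst 33342 DNA stain, high-content imaging. EC50 fitted per run from duplicate wells; three independent experiments.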

[2] = Cytotoxicity against human HepG2 cells incubated for 72 hrs by Hoechst 33342 staining based assay; format: toxicity, cell-based
Method in brief: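 HepG2 cells, 2000 per collagen-coated well, treated the following day by pin transfer from a 12-point 1:3 dilution series (1000× DMSO stocks). Puromycin positive control; 0.1% v/v DMSO negative. After 72 h: fixed, Hoechst 33342 nuclear stain, high-content imaging. CC50 fitted per run from duplicate wells; three independent experiments.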

[3] = Selectivity index, ratio of CC50 for human HepG2 cells to EC50 for asexual blood stage Plasmodium falciparum W2; format: toxicity; details: read-out: Ratio CC50/EC50
[4] = tested on: Plasmodium vivax; test: Antimalarial activity against liver stage Plasmodium vivax schizont infected in human hepatocytes preincubated for 5 to 10 days followed by compound addition and measured after 12 days post infection by immunofluorescence staining based assay; format: functional, organism-based; details: hepatocyte
Method in brief: (§1)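 Primary human hepatocytes seeded at 18 000 per collagen-coated well. Two days later, infected with sporozoites from mosquitoes fed P. vivax patient blood (Cambodia) 18 days earlier; a different isolate was used per experiment. Radical-cure mode: treated days 5–7 post-infection. Day 12: fixed, anti-PvUIS4 immunofluorescence, high-content imaging. Nigericin and 0.1% DMSO controls. Duplicate wells; two independent experiments.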

[5] = tested on: Plasmodium vivax; test: Antimalarial activity against liver stage Plasmodium vivax hypnozoite infected in human hepatocytes preincubated for 5 to 10 days followed by compound addition and measured after 12 days post infection by immunofluorescence staining based assay; format: functional, organism-based; details: hepatocyte; method in brief: as §1
[6] = Cytotoxicity against human primary hepatocytes; format: toxicity, cell-based, Hepatocyte
Method in brief: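 Host primary human hepatocytes (18 000 per collagen-coated well) in the P. vivax liver-stage radical-cure cultures. Compound given days 5–7 post-infection from a 12-point 1:3 dilution series; fixed at day 12 and imaged by high-content imaging. 0.1% DMSO negative control. CC50 fitted per run from duplicate wells; two independent experiments.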

[7] = Selectivity index, ratio of CC50 for primary human hepatocytes to EC50 for liver stage Plasmodium vivax schizont infected in human hepatocytes; format: toxicity, cell-based; details: read-out: Ratio CC50/EC50
[8] = Selectivity index, ratio of CC50 for primary human hepatocytes to EC50 for liver stage Plasmodium vivax hypnozoite infected in human hepatocytes; format: toxicity, cell-based; details: read-out: Ratio CC50/EC50

Structure (SMILES) | EC50 [1] [nM] | pEC50 [1] | CC50 at 72 h ([2]; read-out: CC50) [nM] | CC50 at 72 h ([2]; read-out: pCC50 (converted)) [nM] | selectivity ratio [3] | EC50 [4] [nM] | pEC50 [4] | EC50 [5] [nM] | pEC50 [5] | CC50 ([6]; read-out: CC50) [nM] | CC50 ([6]; read-out: pCC50 (converted)) [nM] | selectivity ratio [7] | selectivity ratio [8]
CC1=CC[C@@]23COC(=O)[C@@H](O)[C@H](C)CCOC(=O)/C=C/C=C\C(=O)O[C@@H]4C[C@@H](O[C@@H]2C1)[C@@]1(CO1)[C@]43C | 0.45 | 9.35 | 3.55 | 3.55 | 7.95 | 4.07 | 8.39 | 30.9 | 7.51 | 316 | 316 | 77.7 | 10.1
CC1=C[C@H]2O[C@@H]3C[C@@H](O)[C@](C)([C@@]2(CO)CC1)[C@@]31CO1 | > 4370 | < 5.36 | – | – | – | > 10000 | < 5 | > 3310 | < 5.48 | – | – | – | –
CC(=O)OC[C@]12CCC(C)=C[C@H]1O[C@@H]1[C@H](O)[C@@H](OC(C)=O)[C@@]2(C)[C@]12CO2 (single isomer, unassigned) | – | 8.21 | – | – | 4.43 | – | 7.87 | – | 7.44 | – | – | 28.7 | 10.7
CO[C@@H]1C[C@@H](C[C@H]2CC[C@H](C)[C@H]([C@@H](C)C(=O)O)O2)O[C@]2(O[C@](C)([C@H]3CC[C@@](C)([C@@H]4O[C@@H]([C@H]5O[C@@](O)(CO)[C@H](C)C[C@@H]5C)C[C@@H]4C)O3)C[C@H]2C)[C@@H]1C [NIGERICIN] | – | – | – | – | – | – | – | – | – | – | 200 | > 38.9 | > 16.3
COc1ccc(C[C@H](N)C(=O)N[C@H]2[C@@H](O)[C@H](n3cnc4c(N(C)C)ncnc43)O[C@@H]2CO)cc1 [PUROMYCIN] | – | – | – | – | – | – | – | – | – | – | – | < 1 | 2.25
